Hits are enriched below; roughly 2.7% of the tested compounds scored in any of these assays.
Yeast growth inh = yeast BB579 growth reduction in restrictive medium; 140,000 compounds, 0.51% hits; inhibition, % at 10 µM; S. cerevisiae BB579 growth, OD615, 48 h; AID 804;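 active means inhibition above a set limit, 3 SD over the mean compound inhibition, cut at about 44% in these data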
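Test system: Saccharomyces cerevisiae DeaD strain BB579, replicative lifespan model yeast | Buffer or medium: Restrictive CSMM-D medium | Doses: One dose, 10 µM compound with 0.25% DMSO | Incubation: 48 h exposure, 30 °C | Detection: Culture absorbance at 615 nm | Control set: Amphotericin B at 10 µg/mL as positive control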
Yeast life ext = yeast lifespan extension. S. cerevisiae growth with nicotinamide, OD615; deaD strain in restrictive glucose medium. inhibition of the nicotinamide effect, % at 10 µM. 130,000 compounds, 0.68% hits. AID 775;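 active means inhibition above a set limit, placed 3 SD over the median of all compounds, cut at about 26% in these data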;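 further: 0% = nicotinamide-treated wells and 100% = cells grown without nicotinamide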
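Material: Modified budding yeast, DeaD strain | Medium: Restrictive glucose medium | Probe or stimulus: 1.5 mM nicotinamide | Dosing: Single dose 10 µM compound, 0.25% DMSO | Times: 48 h at 30 °C | Technique: OD615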
RAM network inh = inhibitors of the yeast RAM network; 190,000 compounds, 1.8% hits; AID 868; inhibition, % at 50 µM; S. cerevisiae dse1pr::URA3 reporter, 5-FOA growth OD615, 2 d; analog-sensitive cbk1-as2 kinase mutant strain;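 active means inhibition above a set limit, 3 SD over mean compound inhibition, cut at about 8.4% in these data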;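 further: 0% = DMSO-only wells with no growth and 100% = 10 µM 1-NA-PP1 full growth; inhibition rescues growth on 5-FOA so higher OD means more RAM inhibition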
SDO1 yeast rescue = sdo1-depleted yeast growth rescue; S. cerevisiae sdo1-depleted JHY4D growth rescue, OD600 30 h; stronger effect = higher value; pdr5 snq2 efflux-pump mutant strain; z-score at 10 µM; 140,000 compounds, 0.21% hits; AID 817;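 active means z-score above 3 at both the 24 hr and the 30 hr optical density reads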;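 further: z-score against mean and SD of all compound wells on the same plate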
RAM efflux-def = RAM network inhibitors in efflux-deficient yeast; shares compounds with RAM network inh; S. cerevisiae efflux-deficient reporter strain, 5-FOA growth OD615, 2 days; max inhibition, %; 1,200 tested, under 10 active; call rule not given here;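 further: plate controls were vehicle for no effect and reference inhibitor for full effect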
An asterisk follows results filed as active.

`O=S(=O)(Nc1ccc(-c2csc(-c3ccccc3)n2)cc1)c1ccccc1` gave Yeast growth inh -47, Yeast life ext 9, RAM network inh 13*, SDO1 yeast rescue -1.1 and RAM efflux-def 1.
For O=C(OCc1csc(-c2ccccc2)n1)c1ccc(O)cc1 the results were RAM network inh -1.
For CCOC(=O)c1c(C)[nH]c(C)c1C(=O)COC(=O)c1cccc(C)c1O the results were Yeast growth inh -31, Yeast life ext -10, RAM network inh 3 and SDO1 yeast rescue -1.7.
Screening O=C(Nc1ccccc1)c1ccn[nH]1 returned Yeast growth inh -1, Yeast life ext -19, RAM network inh -1 and SDO1 yeast rescue 0.07.
COCCNc1nc2ccccc2nc1NS(=O)(=O)c1ccc(C)cc1C was read as Yeast growth inh -22, Yeast life ext 21, RAM network inh 3 and SDO1 yeast rescue 0.01.
For CCCCc1ccc(-c2csc(/C(C#N)=C\c3ccco3)n2)cc1 the results were Yeast growth inh -26, Yeast life ext 4, RAM network inh 15*, SDO1 yeast rescue -0.32 and RAM efflux-def 9.
For CN1CCN(C(=O)c2cc3c(ccc4ccccc43)oc2=O)CC1 the results were Yeast growth inh -11, Yeast life ext -9, RAM network inh 3 and SDO1 yeast rescue 0.24.
Screening CCCN(CCC)C(=O)c1ccc2c(=O)n(Cc3ccco3)c(=S)[nH]c2c1 returned RAM network inh 25* and RAM efflux-def 1.
O=C(COc1ccccc1)OC(C(=O)c1ccccc1)c1ccccc1 (stereo not drawn) was read as Yeast growth inh -45, Yeast life ext -4, RAM network inh 12*, SDO1 yeast rescue 0.76 and RAM efflux-def 25.
`Cc1nc(SCC(=O)N(C)Cc2ccco2)c2c(C)c(C)sc2n1` gave Yeast growth inh -22, Yeast life ext -12, RAM network inh 0 and SDO1 yeast rescue -1.
For Cc1ccc(C2CC(c3cccs3)=NN2C(=O)CSC2=NN3CCCC(=O)N=C3S2)cc1 (stereo not drawn) the results were Yeast growth inh -32, Yeast life ext 0, RAM network inh 3 and SDO1 yeast rescue -2.
Screening Cc1nc2ccc(NC(=O)N(C(C)C)C(C)C)cc2s1 returned Yeast growth inh -9, Yeast life ext -4, RAM network inh -1 and SDO1 yeast rescue -0.05.
Screening Cc1ccc2nc(/C(C#N)=C\c3ccc(N4CCOCC4)o3)[nH]c2c1 returned Yeast growth inh -29, RAM network inh -1 and SDO1 yeast rescue -2.1.
`CN1CCN(C(=O)c2ccc3c(=O)n(Cc4ccco4)c(=S)[nH]c3c2)CC1` gave Yeast growth inh -66, Yeast life ext -11, RAM network inh 0 and SDO1 yeast rescue 0.91.
Screening COc1cc(/C=C/C(=O)c2ccc(C)cc2)ccc1OCC#N returned Yeast growth inh -1, Yeast life ext 9, RAM network inh 13*, SDO1 yeast rescue -1 and RAM efflux-def 4.
O=C1c2ccccc2C(Nc2ccc3c(c2)OCCO3)N1c1ccc(Cl)cn1 (stereo not drawn) was read as Yeast growth inh -36, Yeast life ext 3, RAM network inh 1 and SDO1 yeast rescue -1.3.
`CCN1C(=O)/C(=C\c2ccco2)C(C(=O)OC)=C1C` gave Yeast growth inh -25, Yeast life ext -31, RAM network inh 0 and SDO1 yeast rescue 1.8.
CC(C)(C)Cc1cc(N)on1 was read as Yeast growth inh -13, Yeast life ext 7, RAM network inh 0 and SDO1 yeast rescue 1.6.
For CSC1=C(C#N)C(CC(C)C)C(C(C)=O)=C(C)N1 (stereo not drawn) the results were Yeast growth inh -52, Yeast life ext 11, RAM network inh -1 and SDO1 yeast rescue -0.93.
COc1cccc(-c2ccc(C#N)c(OC(=O)c3c(Cl)cccc3Cl)n2)c1 was read as Yeast growth inh -49, Yeast life ext 9, RAM network inh 12*, SDO1 yeast rescue -0.58 and RAM efflux-def 1.
N#Cc1ccc(CSc2nnc(-c3c[nH]c4ccccc34)n2-c2ccccc2)cc1 was read as RAM network inh 12* and RAM efflux-def 2.
`CCCCOc1ccc(CNn2c(C)nc3ccccc3c2=O)cc1` gave Yeast growth inh -46, Yeast life ext -8, RAM network inh 15*, SDO1 yeast rescue -0.17 and RAM efflux-def 2.
Screening COc1ccccc1OCC(=O)N(Cc1nc(-c2ccccc2)no1)C1CCCCC1 returned Yeast growth inh -47, Yeast life ext -1, RAM network inh 13*, SDO1 yeast rescue -1.7 and RAM efflux-def 2.
`N#Cc1c(NC(=O)CCn2cnc3ccccc3c2=O)oc(-c2ccccc2)c1-c1ccccc1` gave Yeast growth inh -71, Yeast life ext -10, RAM network inh 8 and SDO1 yeast rescue -0.24.
Screening C=CCO/N=C(/C)c1c(O)c(CC)c(-c2ccccc2)n(-c2ccccc2)c1=O returned Yeast growth inh -29, RAM network inh 13*, SDO1 yeast rescue -0.79 and RAM efflux-def 2.
`CC(=O)C(N=Nc1ccccc1)(Sc1nnc(-c2ccccc2)n1-c1ccccc1)C(C)=O` gave Yeast growth inh -72, Yeast life ext 16, RAM network inh 12*, SDO1 yeast rescue -1.1 and RAM efflux-def 3.
For C=CCN(CC=C)S(=O)(=O)c1ccc(NC(=O)COc2ccccc2OC)cc1 the results were Yeast growth inh -49, RAM network inh 15*, SDO1 yeast rescue -0.32 and RAM efflux-def 2.
CCC1CCCCN1S(=O)(=O)c1ccc(S(=O)(=O)N(Cc2cccs2)C2CC2)cc1 (stereo not drawn) was read as Yeast growth inh -37, Yeast life ext 33*, RAM network inh 13*, SDO1 yeast rescue -0.54 and RAM efflux-def 2.
`Cc1cc(OCc2nnc(SCC(=O)OC3CCCCC3)o2)ccc1Cl` gave Yeast growth inh -40, Yeast life ext 7, RAM network inh 12*, SDO1 yeast rescue 0.24 and RAM efflux-def 2.
For COc1cc(CNn2c(C)n[nH]c2=S)cc(Cl)c1OCc1ccccc1 the results were Yeast growth inh -26, Yeast life ext -2, RAM network inh 13*, SDO1 yeast rescue -1.3 and RAM efflux-def 2.
COc1cccc(C(=O)OCC(=O)NCCc2ccccc2)c1OC was read as RAM network inh 2.
CCCC1S/C(=N/N=C/c2ccc(OC)cc2)N(Cc2ccc(OC)cc2)C1=O (stereo not drawn) was read as Yeast growth inh -33, Yeast life ext -4, RAM network inh 13*, SDO1 yeast rescue -0.08 and RAM efflux-def 7.
Screening CCOc1cccc(-c2csc(C3COc4ccccc4O3)n2)c1 (stereo not drawn) returned Yeast growth inh -32, Yeast life ext 5, RAM network inh 15*, SDO1 yeast rescue -0.02 and RAM efflux-def 3.
For CCCCC1S/C(=N/N=C/c2ccc(OC)cc2)N(Cc2ccc(OC)cc2)C1=O (stereo not drawn) the results were Yeast growth inh -11, Yeast life ext 5, RAM network inh 14*, SDO1 yeast rescue 0.46 and RAM efflux-def 6.

Screening data (PubChem)
